# Wnt bcat act = Wnt/beta-catenin pathway activation | Wnt/beta-catenin reporter cell assay, activator, plate reader | actives 1.2% (n = 300,000) | activation, % at 9.35 µM; in the data active = activation above about 30%, passing the limit was not always enough; inconclusive = no clear call, values can overlap the other calls
# Cneo AK release = Cryptococcus neoformans lysis via adenylate kinase release; C. neoformans lysis, adenylate kinase release luminescence, 4 h; normalised: neutral wells 0, clomiphene wells 100; lysis activity, % at 15 µM; actives 0.2% (n = 360,000); AID 651654;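 active = mean lysis activity across replicates of at least 80%, whatever share of replicates individually reach that level; inactive = mean lysis activity below 80%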
#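 Signal: Adenylate kinase release luminescence | Assay system: Log-phase Cryptococcus neoformans yeast cells | Input: Cells at 5 × 10^6 per mL | Buffer or medium: Fresh YPD growth medium | Compound: Single dose | Schedule: Static 4 h at 37 °C with compound, 1 h detection | Controls: Clomiphene | Read-out: Luminescence rise reflecting yeast cell lysis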
# PGC1a acetyl inh = PGC1a acetylation modulation, inhibitor mode; actives 0.17% (n = 350,000); AID 651687; U2OS PGC1a acetylation, AlphaScreen anti-acetyl-lysine; with virally co-expressed GCN5 acetyltransferase; inhibition, % at 15.6 µM;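 active = every replicate shows inhibition of at least 40%; inconclusive = mean inhibition at least 40% but some replicate below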
# MITF act = activators of MITF-driven TRPM1 promoter activity in SK-MEL-5 cells; SK-MEL-5 TRPM1-promoter luciferase, 24 h; % of positive control, neutral wells = 0; actives 0.75% (n = 300,000); AID 588334; activation, % at 12.5 µM;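 active = mean activation of at least 80% with every replicate also reaching 80%; inconclusive = mean reaches 80% but some replicate falls short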
# Hits are given with their value; i = inactive; ? = inconclusive; nt = not tested or not shown. A selection: hits, their analogues and other compounds. The true share with any hit is near 1.5%.
SMILES,Wnt bcat act,Cneo AK release,PGC1a acetyl inh,MITF act
Cc1ccccc1C(=O)O/N=C(\N)Cc1cccs1,i,i,i,93.6
O=C(C[C@@H]1C[C@H]2c3cc(NC(=O)c4cccnc4)ccc3O[C@H]2[C@@H](CO)O1)NCCc1ccccc1,nt,i,i,nt
N#Cc1ccc(-c2ccc3c(c2)[C@H]2[C@H](CCN2C(=O)Cc2ccccc2)[C@H](CO)N3)cc1,nt,i,i,nt
O=C(CSc1cn(Cc2ccccc2)c2ccccc12)Nc1nccs1,53,i,nt,nt
C[C@@H]1CCCCO[C@@H](CN(C)Cc2ccc(C(=O)O)cc2)[C@@H](C)CN([C@@H](C)CO)C(=O)c2cc(NS(=O)(=O)c3ccc(Cl)cc3)ccc2O1,nt,i,i,nt
CCc1ccc(C(=O)Nc2cccnc2Oc2ccc(Cl)cc2)cc1,i,nt,86.9,i
COc1cc(OC)c2c(=O)cc(-c3cccnc3)oc2c1,i,i,nt,i
Cc1cc(NC(=O)c2ccccc2)no1,i,i,i,i
CC(C)C1Oc2ccccc2C(=O)N(CC(=O)c2ccc3c(c2)OCCO3)C1=O (configuration not stated),33.4,i,nt,i
C[C@H]1CN([C@@H](C)CO)S(=O)(=O)c2ccc(-c3ccncc3)cc2O[C@@H]1CN(C)C(=O)c1ccc2c(c1)OCO2,nt,i,i,nt
C[C@H]1CN([C@@H](C)CO)C(=O)c2cccc(NC(=O)c3ccncc3)c2O[C@@H]1CN(C)C(=O)Nc1ccc(C(F)(F)F)cc1,nt,i,i,nt
C[C@@H]1CCCCO[C@@H](CN(C)S(=O)(=O)c2ccc(F)cc2)[C@H](C)CN([C@H](C)CO)C(=O)c2cc(NC(=O)C3CCCCC3)ccc2O1,nt,i,i,nt
COc1ccccc1C1CCN(C(=O)c2ccccc2)CC1,i,i,i,i
CC(C=NNC(=O)C(=O)NN=CC(C)=Cc1ccccc1)=Cc1ccccc1,nt,i,i,i
CNc1ncc(C(=O)c2ccc(-c3ccccc3)cc2)s1,41.4,i,i,i
Cn1nc(C(=O)N2CCCCC2)c2c1-c1ccccc1S(=O)(=O)C2,i,i,48,i
CCC(=O)Nc1cc2nn(-c3ccccc3)nc2cc1Cl,38,i,i,i
CC(/C=N/NC(=O)c1sc(N)nc1C)=C\c1ccccc1,?,nt,nt,120
CCCN1C[C@H](C)[C@H](OC)CN(C)C(=O)c2ccc(NC(=O)c3cnccn3)cc2OC[C@H]1C,nt,i,i,nt
O=C(/C=N/NC(=O)c1ccccc1Br)c1ccccc1,i,nt,nt,i
Cc1ccc(-n2c(COc3ccccc3)nnc2SCC(=O)O)cc1,62,i,i,nt
O=C(Nc1ccc(F)cc1)N[C@H]1CC[C@H](CCn2cc(-c3ccc(F)cc3)nn2)O[C@H]1CO,nt,i,i,nt
COc1ccc(Cc2nc(-c3ccccn3)no2)cc1,i,i,i,i
COc1ccccc1NC(=O)N(C)C[C@@H]1OCc2ccccc2-c2ccccc2C(=O)N([C@@H](C)CO)C[C@H]1C,nt,nt,i,nt
O=C(c1ccccn1)N1C[C@@H]2[C@H](c3ccccc31)[C@@H](CO)N2C(=O)Cc1ccccc1,nt,i,i,nt
SMILES,Wnt bcat act,Cneo AK release,PGC1a acetyl inh,MITF act
C[C@H](CO)N1C[C@H](C)[C@@H](CN(C)C(=O)c2ccncc2)OCCCC[C@H](C)Oc2ccc(N(C)C)cc2C1=O,nt,nt,i,nt
O=C(CN(C(=O)Cn1nnc(-c2ccc(F)cc2)n1)c1ccc(F)c(Cl)c1)NCC1CCCO1 (configuration not stated),41.4,nt,nt,i
COc1ccc(S(=O)(=O)Nc2ccc3c(c2)C(=O)N([C@@H](C)CO)C[C@@H](C)[C@@H](CN(C)C(=O)Nc2cccc4ccccc24)O3)cc1,nt,i,i,nt
COc1ccc(CC2C(=O)NC(C)C(=O)N(C)C3Cc4ccc(cc4)Oc4cc(ccc4O)CC(C(=O)NC(C)C(=O)NC(C)C(=O)N2C)N(C)C3=O)cc1 (configuration not stated),i,nt,70,nt
COc1cc(OC)cc(-c2cc3ccc(OC)cc3cn2)c1,i,i,i,i
Cc1ccc(NC(=O)c2ccc3ccccc3n2)nc1,77.3,i,i,i
Cc1ccc(-c2csc(NC(=O)COC(=O)c3cccc(S(=O)(=O)N4CCOCC4)c3)n2)cc1,45,nt,nt,nt
CCCCOc1ccc(-c2ncc([N+](=O)[O-])cn2)cc1,39.8,nt,i,nt
C[C@@H]1CCCCO[C@@H](CN(C)C(=O)c2ccncc2)[C@H](C)CN([C@H](C)CO)C(=O)c2cc(NC(=O)c3ccccc3)ccc2O1,nt,i,i,nt
Fc1ccc2cc(-c3ccccc3)ncc2c1,33,i,i,92
O=C(CC1CC1)N1[C@@H]2CN(S(=O)(=O)c3ccccc3)c3ccccc3[C@@H]2[C@@H]1CO,nt,106.3,i,nt
COc1ccc(/C=N/N2CCN(c3ccccc3OC)CC2)cc1OC,nt,i,i,i

# Bioassay records from PubChem BioAssay.
